This note sets out measurements from ChEMBL document CHEMBL1926521, “Arylcyanoacrylamides as inhibitors of the Dengue and West Nile virus proteases” (Bioorg Med Chem, 2011).

Calls of active or inactive are those of the source. No cut-off for these calls is given here.

The test system of test [1] is Dengue virus. The test can be described thus: Inhibition of Dengue virus NS2B-NS3 protease expressed in Escherichia coli BL21 lambda (DE3) using Abz-NleKRRS-3-(NO2)Y as substrate at 50 uM preincubated for 15 mins before substrate addition measured up to 15 mins by spectrofluorimetry. An outline of the steps:
(§1)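 Single-concentration screen against His-tagged NS2B-NS3 protease (Ni²⁺-affinity purified from E. coli). Enzyme was 100 nM for Dengue or 150 nM for West Nile. Inhibitor at 50 µM was preincubated 15 min with enzyme, then internally quenched FRET substrate (final 50 µM) was added. Read at ex 320/em 405 nm for 15 min. Rate taken as RFU/s; % inhibition is the mean of triplicates.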

For test [2], the target named is Prothrombin (Homo sapiens, UniProt P00734). Nature of the test: Inhibition of human thrombin using Boc-VPR-AMC as substrate at 25 uM preincubated for 15 mins before substrate addition measured up to 10 mins by spectrofluorimetry.
The test system of test [3] is West Nile virus. Nature of the test: Inhibition of West Nile virus NS2B-NS3 protease expressed in Escherichia coli BL21 lambda (DE3) using Abz-GLKRGG-3-(NO2)Y as substrate at 50 uM preincubated for 15 mins before substrate addition measured up to 15 mins by spectrofluorimetry. An outline of the steps: as §1

The term inhibition denotes the percentage by which the read-out fell short of the control. Take `N#C/C(=C\c1ccc(O)c(O)c1)C(N)=O`: the inhibition in test [1] worked out at 34.9%; in test [2], 18.4%; in test [3], 28.8%.

On to `CN1CCN(c2c(F)c(F)c(/C=C(\C#N)C(N)=O)c(F)c2F)CC1`, for which the inhibition in test [1] was 19.2%; in test [2], 28.5%; in test [3], 31.9%.

As to `N#C/C(=C\c1cccc(C(=O)O)c1)C(=O)NC1CC1`, the inhibition is 20.2% in test [1], 11.9% in test [2] and 20.1% in test [3].

With `CC(C)c1ccc(/C=C(\C#N)C(=O)NCc2ccccn2)cc1`, the results for the inhibition in test [1], in test [2] and in test [3] were 24.9%, 11.6% and 39.5%, respectively.

Consider `CC(C)c1ccc(/C=C(\C#N)C(=O)NC2CC2)cc1`, for which the figures for the inhibition in test [1], in test [2] and in test [3] were 18.2%, 17.9% and 22.2%, respectively.

As for `CN1CCN(C(=O)/C(C#N)=C/c2ccc(O)cc2)CC1`, the figures for the inhibition in test [1], in test [2] and in test [3] were 35.4%, 20.8% and 35.1%, respectively.

For the compound `COc1ccc(/C=C(\C#N)C(=O)N[C@@H](CO)C(=O)NC2CC2)cc1`, the inhibition in test [1] was 23%; in test [2], 23.3%; in test [3], 31.7%.

Consider `N#C/C(=C\c1ccc(N2CCNCC2)cc1)C(N)=O`, for which the inhibition in test [1] is 28.6%; in test [2], 26.1%; in test [3], 45%.

Turning to `N#C/C(=C\c1ccccc1N1CCOCC1)C(N)=O`, the inhibition in test [1] turned out to be 10.4%; in test [2] it was 7.4%; in test [3], 7.7%.

Regarding `N#C/C(=C\c1sccc1Br)C(N)=O`, the values for the inhibition in test [1], in test [2] and in test [3] were 18.4%, 10.1% and 19.3%, respectively.

Turning to `N#C/C(=C\c1cccc(N2CCOCC2)c1)C(=O)NC1CC1`, the inhibition is 18.5% in test [1], 9.7% in test [2] and 20.5% in test [3].

Take `N#C/C(=C\c1ccc(Br)s1)C(=O)NC1CC1`: in test [1], the inhibition result was “inactive”. For the same compound, the figures for the inhibition in test [2] and in test [3] were 17.9% and 10.5%, respectively.

In the case of `N#Cc1n[nH]nc1-c1ccccc1`, the inhibition entry in test [1] and in test [2] was “inactive” in each case. Moreover, the inhibition in test [3] was 11.2%.

In the case of `CN1CCN(c2ccc(/C=C(\C#N)C(N)=O)cc2)CC1`, the values for the inhibition in test [1], in test [2] and in test [3] were 32.3%, 22% and 40.9%, respectively.

For `N#C/C(=C\c1cc(O)c(O)c([N+](=O)[O-])c1)C(N)=O`, the inhibition in test [1] worked out at 24.3%; in test [2], 22.5%; in test [3], 28.2%.

For `N#C/C(=C\c1ccc(C#N)cc1)C(N)=O`, the inhibition in test [1] is 13.3%; in test [2], 10.6%; in test [3], 20%.

Consider `CN(C)c1ccc(/C=C/CC(C#N)C(=O)NC2CC2)cc1` (stereo unspecified), for which the inhibition in test [1] was 9%; in test [2], 6.7%; in test [3], 37%.

As for `COc1cc(/C=C(\C#N)C(N)=O)ccc1OCc1ccccc1`, the inhibition entry in test [1] and in test [3] was “inactive” throughout. This compound also registered an inhibition in test [2] of 16%.

As for `C/C(=C(\C#N)C(N)=O)c1ccc(O)cc1`, the inhibition in test [1] stood at 13.2%; in test [3], 22.7%. Moreover, the inhibition entry in test [2] is “inactive”.

Take `CN(C)c1ccc(/C=C/C=C(\C#N)C(=O)NC2CC2)cc1`: the inhibition is 10.3% in test [1], 16.2% in test [2] and 17.1% in test [3].

On to `N#C/C(=C\c1ccc(N2CCOCC2)s1)C(N)=O`, for which the values for the inhibition in test [1], in test [2] and in test [3] were 23.2%, 38.6% and 29.1%, respectively.

Regarding `N#C/C(=C\c1ccc(Cl)s1)C(N)=O`, the inhibition in test [1] is 22%; in test [2] it was 27.9%; in test [3], 23.8%.

As to `CC(=C\c1ccccc1)/C=C(\C#N)C(N)=O`, the results for the inhibition in test [1], in test [2] and in test [3] were 30.2%, 20.5% and 34.6%, respectively.

Turning to `N#C/C(=C\c1ccncc1)C(N)=O`, the inhibition entry in test [1], in test [2] and in test [3] was “inactive” in each case.

On to `CN(C)c1ccc(/C=C(\C#N)C(=O)O)cc1`, for which the inhibition in test [1] worked out at 38.7%; in test [2], 13.3%; in test [3], 46.5%.

For `N#C/C(=C\c1ccc(O)cc1)C(=O)N1CCOCC1`, the inhibition in test [1] was determined as 32.2%; in test [2], 18%; in test [3], 49.9%.

`N#C/C(=C\c1ccc(N2CCCC2)cc1)C(N)=O`: the inhibition in test [1] turned out to be 24.3%; in test [2], 17.7%; in test [3], 24.6%.

On to `N#C/C(=C\c1ccc(C(=O)O)cc1)C(=O)NC1CC1`, for which the values for the inhibition in test [1], in test [2] and in test [3] were 20%, 15.9% and 31%, respectively.

As to `C/C(=C(/C#N)C(N)=O)c1ccccc1`, the inhibition result in test [1] is “inactive”. The inhibition was 7.3% in test [2] and 13.7% in test [3].

Turning to `N#C/C(=C\c1ccc(C(=O)N2CCOCC2)cc1)C(=O)NC1CC1`, the results for the inhibition in test [1], in test [2] and in test [3] were 22.9%, 9% and 23%, respectively.

With `Cc1ccc(/C=C(\C#N)C(N)=O)cc1`, the inhibition in test [1] is 32.2%; in test [3], 22.8%. In addition, in test [2], the inhibition entry is “inactive”.

In the case of `COc1cccc(/C=C(\C#N)C(N)=O)c1`, the inhibition in test [1] amounted to 16.3%; in test [2] it was 9.6%; in test [3], 12.3%.

On to `N#C/C(=C\c1ccc(C(=O)O)cc1)C(N)=O`, for which the inhibition in test [1] was 17.1%; in test [2], 13.2%; in test [3] it was 23.8%.

For the compound `N#C/C(=C\c1ccc(O)cc1)C(=O)NCC1CCCO1` (stereo unspecified), the inhibition in test [1] was found to be 46.4%; in test [2], 16.8%; in test [3], 44.4%.

Consider `N#C/C(=C\c1ccc(N2CCOCC2)cc1)C(N)=O`, for which the inhibition came out at 28.2% in test [1], 19.2% in test [2] and 35.3% in test [3].

As to `COc1cc(/C=C(\C#N)C(N)=O)cc(I)c1O`, the inhibition turned out to be 30.5% in test [1], 23% in test [2] and 43.8% in test [3].

With `C/C(=C(\C#N)C(N)=O)c1ccccc1`, the inhibition turned out to be 9% in test [1], 9.7% in test [2] and 18.4% in test [3].

Consider `CC(C)/C(=C(\C#N)C(N)=O)c1ccccc1`, for which the inhibition entry in test [1] was “inactive”. The inhibition in test [2] was determined as 10.1%; in test [3], 13.8%.

Consider `N#C/C(=C\c1cccs1)C(N)=O`, for which the values for the inhibition in test [1], in test [2] and in test [3] were 28.4%, 15.7% and 23.9%, respectively.

As for `N#C/C(=C\c1ccc(O)cc1)C(=O)NC1CC1`, the figures for the inhibition in test [1], in test [2] and in test [3] were 44.7%, 18.8% and 57.3%, respectively.

In the case of `COc1ccc(/C=C(\C#N)C(N)=O)cc1`, the inhibition in test [1] stood at 19.7%; in test [2] it was 16.7%; in test [3], 23.4%.

As to `N#C/C(=C\c1ccc(CO)cc1)C(N)=O`, the inhibition in test [1] worked out at 22.1%; in test [2], 8.7%; in test [3], 21.7%.
